Test results taken from ChEMBL document CHEMBL1667748, “Synthesis and anti-inflammatory evaluation of some new acyl-hydrazones bearing 2-aryl-thiazole” (2011).
Activity calls are given as the source filed them. No cut-off for these calls is given here.

System: Rattus norvegicus
Experiment: Antiinflammatory activity against Wistar-Bratislava albino rat assessed as monocyte count at 3.2 mg/kg, ip (Rbv = 7.6+/-0.45%)
Type: functional
Settings: route intraperitoneal

| Structure (SMILES) | Activity [%] |
| --- | --- |
| Cc1ccc(-c2nc(CC(=O)N/N=C/c3ccccc3OCc3csc(-c4ccc(Br)cc4)n3)cs2)cc1 | 2.86 |
| Cc1ccc(-c2nc(CC(=O)N/N=C/c3cccc(OCc4csc(-c5ccccc5)n4)c3)cs2)cc1 | 2.86 |
| O=C(COc1ccc2c(=O)cc(-c3ccccc3)oc2c1)N/N=C/c1cccc(OCc2csc(-c3ccccc3)n2)c1 | 2.6 |
| O=C(Cc1csc(-c2cccc(C(F)(F)F)c2)n1)N/N=C/c1ccccc1OCc1csc(-c2ccc(Br)cc2)n1 | 2.57 |
| O=C(COc1ccc2c(=O)cc(-c3ccccc3)oc2c1)N/N=C/c1cccc(OCc2csc(-c3ccc(Br)cc3)n2)c1 | 3.28 |
| Cc1nc(-c2ccccc2)sc1C(=O)COc1ccc(/C=N\NC(=O)Cc2csc(-c3cccc(C(F)(F)F)c3)n2)cc1 | 2 |
| Cc1ccc(-c2nc(CC(=O)N/N=C\c3ccc(OCc4csc(-c5ccccc5)n4)cc3)cs2)cc1 | 1.86 |
| O=C(Cc1csc(-c2cccc(C(F)(F)F)c2)n1)N/N=C\c1ccc(OCc2csc(-c3ccccc3)n2)cc1 | 2 |

System: Rattus norvegicus
Experiment: Antiinflammatory activity against Wistar-Bratislava albino rat assessed as neutrophil count at 3.2 mg/kg, ip (Rbv = 55.6+/-1.32%)
Type: functional
Settings: route intraperitoneal

| Structure (SMILES) | Activity [%] |
| --- | --- |
| Cc1ccc(-c2nc(CC(=O)N/N=C/c3ccccc3OCc3csc(-c4ccc(Br)cc4)n3)cs2)cc1 | 67.71 |
| Cc1ccc(-c2nc(CC(=O)N/N=C/c3cccc(OCc4csc(-c5ccccc5)n4)c3)cs2)cc1 | 73.29 |
| O=C(COc1ccc2c(=O)cc(-c3ccccc3)oc2c1)N/N=C/c1cccc(OCc2csc(-c3ccccc3)n2)c1 | 71.71 |
| O=C(Cc1csc(-c2cccc(C(F)(F)F)c2)n1)N/N=C/c1ccccc1OCc1csc(-c2ccc(Br)cc2)n1 | 68.85 |
| O=C(COc1ccc2c(=O)cc(-c3ccccc3)oc2c1)N/N=C/c1cccc(OCc2csc(-c3ccc(Br)cc3)n2)c1 | 57.43 |
| Cc1nc(-c2ccccc2)sc1C(=O)COc1ccc(/C=N\NC(=O)Cc2csc(-c3cccc(C(F)(F)F)c3)n2)cc1 | 78 |
| Cc1ccc(-c2nc(CC(=O)N/N=C\c3ccc(OCc4csc(-c5ccccc5)n4)cc3)cs2)cc1 | 52.57 |
| O=C(Cc1csc(-c2cccc(C(F)(F)F)c2)n1)N/N=C\c1ccc(OCc2csc(-c3ccccc3)n2)cc1 | 82.28 |

System: Rattus norvegicus
Experiment: Antiinflammatory activity against Wistar-Bratislava albino rat assessed as leukocyte count at 3.2 mg/kg, ip (Rbv = 4952.7+/-436.9 number/mm'3)
Type: functional
Settings: route intraperitoneal

| Structure (SMILES) | Activity |
| --- | --- |
| Cc1ccc(-c2nc(CC(=O)N/N=C/c3ccccc3OCc3csc(-c4ccc(Br)cc4)n3)cs2)cc1 | 9300 /mm3 |
| Cc1ccc(-c2nc(CC(=O)N/N=C/c3cccc(OCc4csc(-c5ccccc5)n4)c3)cs2)cc1 | 8620 /mm3 |
| O=C(COc1ccc2c(=O)cc(-c3ccccc3)oc2c1)N/N=C/c1cccc(OCc2csc(-c3ccccc3)n2)c1 | 12100 /mm3 |
| O=C(Cc1csc(-c2cccc(C(F)(F)F)c2)n1)N/N=C/c1ccccc1OCc1csc(-c2ccc(Br)cc2)n1 | 7837.14 /mm3 |
| O=C(COc1ccc2c(=O)cc(-c3ccccc3)oc2c1)N/N=C/c1cccc(OCc2csc(-c3ccc(Br)cc3)n2)c1 | 8000 /mm3 |
| Cc1nc(-c2ccccc2)sc1C(=O)COc1ccc(/C=N\NC(=O)Cc2csc(-c3cccc(C(F)(F)F)c3)n2)cc1 | 10200 /mm3 |
| Cc1ccc(-c2nc(CC(=O)N/N=C\c3ccc(OCc4csc(-c5ccccc5)n4)cc3)cs2)cc1 | 3271.43 /mm3 |
| O=C(Cc1csc(-c2cccc(C(F)(F)F)c2)n1)N/N=C\c1ccc(OCc2csc(-c3ccccc3)n2)cc1 | 5664.28 /mm3 |

System: Rattus norvegicus
Experiment: Antiinflammatory activity against Wistar-Bratislava albino rat assessed as reduction serum nitrate/nitrite concentration at 3.2 mg/kg, ip
Type: functional, organism-based
Parameters: dose 3.2 mg/kg
Settings: not given
Summary of the method: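 In rats given turpentine oil 0.6 mL/100 g i.m. plus i.p. treatment in 1% carboxymethyl cellulose suspension, serum nitrate was reduced to nitrite with VCl3 in acidic solution. Griess reagents (SULF, NEDD) were then added, and absorbance at 540 nm was read after about 30-45 min incubation.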

| Structure (SMILES) | Activity |
| --- | --- |
| Cc1ccc(-c2nc(CC(=O)N/N=C/c3ccccc3OCc3csc(-c4ccc(Br)cc4)n3)cs2)cc1 | inactive |
| Cc1ccc(-c2nc(CC(=O)N/N=C/c3cccc(OCc4csc(-c5ccccc5)n4)c3)cs2)cc1 | inactive |
| O=C(COc1ccc2c(=O)cc(-c3ccccc3)oc2c1)N/N=C/c1cccc(OCc2csc(-c3ccccc3)n2)c1 | Active |
| O=C(COc1ccc2c(=O)cc(-c3ccccc3)oc2c1)N/N=C/c1cccc(OCc2csc(-c3ccc(Br)cc3)n2)c1 | Active |
| Cc1nc(-c2ccccc2)sc1C(=O)COc1ccc(/C=N\NC(=O)Cc2csc(-c3cccc(C(F)(F)F)c3)n2)cc1 | Active |
| Cc1ccc(-c2nc(CC(=O)N/N=C\c3ccc(OCc4csc(-c5ccccc5)n4)cc3)cs2)cc1 | inactive |
| O=C(Cc1csc(-c2cccc(C(F)(F)F)c2)n1)N/N=C\c1ccc(OCc2csc(-c3ccccc3)n2)cc1 | inactive |

Species: Rattus norvegicus
Experiment: Induction of phagocytosis in Wistar-Bratislava albino rat PMNC using Escherichia coli suspension assessed as reduction in phagocytosis activity after 30 mins
Type: functional
Settings: not given

| Structure (SMILES) | Activity |
| --- | --- |
| O=C(Cc1csc(-c2cccc(C(F)(F)F)c2)n1)N/N=C/c1ccccc1OCc1csc(-c2ccc(Br)cc2)n1 | Active |
| O=C(COc1ccc2c(=O)cc(-c3ccccc3)oc2c1)N/N=C/c1cccc(OCc2csc(-c3ccc(Br)cc3)n2)c1 | Active |
| O=C(Cc1csc(-c2cccc(C(F)(F)F)c2)n1)N/N=C\c1ccc(OCc2csc(-c3ccccc3)n2)cc1 | Active |

Species: Rattus norvegicus
Experiment: Induction of phagocytosis in Wistar-Bratislava albino rat PMNC using Escherichia coli suspension assessed as reduction in phagocytosis index after 30 mins
Type: functional
Settings: not given

| Structure (SMILES) | Activity |
| --- | --- |
| O=C(Cc1csc(-c2cccc(C(F)(F)F)c2)n1)N/N=C/c1ccccc1OCc1csc(-c2ccc(Br)cc2)n1 | Active |
| O=C(COc1ccc2c(=O)cc(-c3ccccc3)oc2c1)N/N=C/c1cccc(OCc2csc(-c3ccc(Br)cc3)n2)c1 | Active |
| Cc1nc(-c2ccccc2)sc1C(=O)COc1ccc(/C=N\NC(=O)Cc2csc(-c3cccc(C(F)(F)F)c3)n2)cc1 | Active |
| O=C(Cc1csc(-c2cccc(C(F)(F)F)c2)n1)N/N=C\c1ccc(OCc2csc(-c3ccccc3)n2)cc1 | Active |

System: Rattus norvegicus
Experiment: Antiinflammatory activity against Wistar-Bratislava albino rat assessed as lymphocyte count at 3.2 mg/kg, ip (Rbv = 37+/-2.2%)
Type: functional
Settings: route intraperitoneal

| Structure (SMILES) | Activity [%] |
| --- | --- |
| Cc1ccc(-c2nc(CC(=O)N/N=C/c3ccccc3OCc3csc(-c4ccc(Br)cc4)n3)cs2)cc1 | 29.14 |
| Cc1ccc(-c2nc(CC(=O)N/N=C/c3cccc(OCc4csc(-c5ccccc5)n4)c3)cs2)cc1 | 19.71 |
| O=C(COc1ccc2c(=O)cc(-c3ccccc3)oc2c1)N/N=C/c1cccc(OCc2csc(-c3ccccc3)n2)c1 | 24 |
| O=C(Cc1csc(-c2cccc(C(F)(F)F)c2)n1)N/N=C/c1ccccc1OCc1csc(-c2ccc(Br)cc2)n1 | 24.71 |
| O=C(COc1ccc2c(=O)cc(-c3ccccc3)oc2c1)N/N=C/c1cccc(OCc2csc(-c3ccc(Br)cc3)n2)c1 | 39.86 |
| Cc1nc(-c2ccccc2)sc1C(=O)COc1ccc(/C=N\NC(=O)Cc2csc(-c3cccc(C(F)(F)F)c3)n2)cc1 | 18 |
| Cc1ccc(-c2nc(CC(=O)N/N=C\c3ccc(OCc4csc(-c5ccccc5)n4)cc3)cs2)cc1 | 21.43 |
| O=C(Cc1csc(-c2cccc(C(F)(F)F)c2)n1)N/N=C\c1ccc(OCc2csc(-c3ccccc3)n2)cc1 | 20.71 |
